Measurements from different studies.
Compare with care: the assays were run in different laboratories.
Target: Muscarinic acetylcholine receptor M5 (CHRM5, Homo sapiens, UniProt P08912)
Tested at: 10 µM
One construct used (P08912 1-532): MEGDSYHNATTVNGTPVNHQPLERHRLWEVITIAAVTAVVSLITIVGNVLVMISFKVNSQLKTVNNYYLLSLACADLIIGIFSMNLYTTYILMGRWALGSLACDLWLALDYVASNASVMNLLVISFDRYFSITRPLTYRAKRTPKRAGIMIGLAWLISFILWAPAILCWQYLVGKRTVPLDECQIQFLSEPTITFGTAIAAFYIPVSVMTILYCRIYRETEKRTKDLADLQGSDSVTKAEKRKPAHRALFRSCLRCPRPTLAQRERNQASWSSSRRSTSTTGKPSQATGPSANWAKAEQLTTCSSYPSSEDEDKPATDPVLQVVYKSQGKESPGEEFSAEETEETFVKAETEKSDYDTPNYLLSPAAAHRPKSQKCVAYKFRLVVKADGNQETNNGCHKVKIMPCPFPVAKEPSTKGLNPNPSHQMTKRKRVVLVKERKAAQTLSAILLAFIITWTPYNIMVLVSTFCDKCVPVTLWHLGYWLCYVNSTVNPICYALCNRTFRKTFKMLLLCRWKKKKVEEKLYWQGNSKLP

With `COc1cc(NC(C)=O)c(Cl)cc1C(=O)Nc1nccs1` the inhibition was -6.1% (cell-free assay).
`N#Cc1cc(Cn2c(N3CCCC3)nc3ccccc32)ccc1F` gave an inhibition of 10.9% (ligand displacement).
For `CCN(CC)c1ccc(C2Nc3ccc(C(=O)c4ccccc4)cc3NC3=C2C(=O)CC(C)(C)C3)cc1` (centres unmarked), the inhibition was 20% (ligand displacement, radioligand).
The inhibition of `CO[C@@H](C)c1c(Nc2ccc([C@H](N(C)C(=O)C3CCS(=O)(=O)CC3)C(F)(F)F)cc2)cnc2cc(Cl)nn12` is reported as 14.6% (ligand displacement).
`CN(C(=O)n1cnc(-c2ccc[n+]([O-])c2)c1)C1CCCCC1` has an inhibition of 8.59% (cell-free assay).
With `O=C(c1ccc(Cl)cc1)N(Cc1ccccc1)C1CCCCC1` the inhibition was -9.6% (cell-free assay).
`CCCNc1nc2ccccc2n1Cc1ccc(Cl)cc1` has an inhibition of 14.5% (ligand displacement).
`CNC(=N)NCCC[C@H](NC(=O)[C@H](CC(C)C)NC(=O)NNC(=O)[C@H](Cc1ccccc1)NC(=O)[C@H](CO)NC(=O)[C@H](CC(N)=O)NC(=O)[C@@H](Cc1ccncc1)NC(=O)[C@H](N)Cc1ccc(O)cc1)C(=O)N[C@@H](Cc1ccccc1)C(N)=O` gave an inhibition of 14.9% (ligand displacement).
